Activity calls are given as the source filed them. The rule behind the calls is not given here.
Tests used:
[1] = molecular target: Focal adhesion kinase 1 (Homo sapiens, UniProt Q05397); test: Inhibition of N-terminal 6His-tagged recombinant human FAK (411 to 686 residues) expressed in baculovirus infected Sf21 cells by filter binding assay
[2] = molecular target: Calcium/calmodulin-dependent protein kinase type IV (Homo sapiens) (UniProt Q16566); test: Inhibition of C-terminal His6-tagged recombinant full length human CaMKIV expressed in baculovirus infected Sf21 cells at 0.3 uM by filter binding assay relative to control
Method in brief: (§1)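 KinaseProfiler panel of 233 kinases: radiometric filter-binding activity assays with compound at 0.3 or 3 µmol/L. Read-out is percent inhibition.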

[3] = test system: COLO 205; test: Induction of cell cycle arrest in human COLO 205 cells assessed as increase in cells accumulation at G1 phase at 0.03 to 10 uM incubated for 24 to 48 hrs by propidium iodide staining based flow cytometric analysis; format: functional; conditions: dose 0.03-10 µM, time lower 24.0 hrs, time upper […]
Method in brief: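 COLO 205, MCF-7 or NCI-H929 cells seeded in 96-well plates overnight at 37°C, then exposed to DMSO or increasing compound concentrations for 24 or 48 h. Fixed and stained with propidium iodide (Vindelov method), then analysed by flow cytometry for sub-G1, G1, S and G2-M fractions. Experiment repeated twice.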

[4] = test system: HeLa; test: Antiproliferative activity against human HeLa cells assessed as reduction in cell viability after 72 hrs by CellTiter-Glo assay; format: functional, cell-based
Method in brief: (§2)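 Cells seeded in 96-well plates, left overnight at 37°C, then exposed to a range of test concentrations for 72 h. Viability read by CellTiter-Glo luminescence; IC50 from four-parameter curve fit. Lines kept at 37°C, 5% CO2, in recommended growth medium.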

[5] = molecular target: Serine/threonine-protein kinase PAK 1 (Homo sapiens, UniProt Q13153); test: Inhibition of PAK1 (unknown origin)
Sequence of Serine/threonine-protein kinase PAK 1 (Q13153 whole entry): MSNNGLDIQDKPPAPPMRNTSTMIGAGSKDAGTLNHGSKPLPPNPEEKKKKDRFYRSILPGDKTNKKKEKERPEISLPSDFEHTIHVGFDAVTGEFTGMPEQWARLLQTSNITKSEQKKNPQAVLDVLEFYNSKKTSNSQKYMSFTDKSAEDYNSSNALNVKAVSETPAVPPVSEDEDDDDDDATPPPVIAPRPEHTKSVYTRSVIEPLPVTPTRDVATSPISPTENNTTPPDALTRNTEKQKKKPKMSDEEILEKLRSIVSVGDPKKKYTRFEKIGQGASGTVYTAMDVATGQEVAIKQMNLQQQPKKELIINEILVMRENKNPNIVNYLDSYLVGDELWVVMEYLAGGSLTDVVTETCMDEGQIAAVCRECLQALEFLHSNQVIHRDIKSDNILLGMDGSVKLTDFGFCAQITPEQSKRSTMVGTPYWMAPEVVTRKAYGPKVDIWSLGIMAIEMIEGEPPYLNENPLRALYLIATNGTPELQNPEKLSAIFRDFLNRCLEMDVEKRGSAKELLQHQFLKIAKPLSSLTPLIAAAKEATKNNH

[6] = molecular target: Insulin receptor (Mus musculus) (UniProt P15208); conditions: CD-1, dose >= 30.0 mg/kg, route po, time 4.25 hrs
Sequence of Insulin receptor (Mus musculus) (P15208 28-748 limits assumed): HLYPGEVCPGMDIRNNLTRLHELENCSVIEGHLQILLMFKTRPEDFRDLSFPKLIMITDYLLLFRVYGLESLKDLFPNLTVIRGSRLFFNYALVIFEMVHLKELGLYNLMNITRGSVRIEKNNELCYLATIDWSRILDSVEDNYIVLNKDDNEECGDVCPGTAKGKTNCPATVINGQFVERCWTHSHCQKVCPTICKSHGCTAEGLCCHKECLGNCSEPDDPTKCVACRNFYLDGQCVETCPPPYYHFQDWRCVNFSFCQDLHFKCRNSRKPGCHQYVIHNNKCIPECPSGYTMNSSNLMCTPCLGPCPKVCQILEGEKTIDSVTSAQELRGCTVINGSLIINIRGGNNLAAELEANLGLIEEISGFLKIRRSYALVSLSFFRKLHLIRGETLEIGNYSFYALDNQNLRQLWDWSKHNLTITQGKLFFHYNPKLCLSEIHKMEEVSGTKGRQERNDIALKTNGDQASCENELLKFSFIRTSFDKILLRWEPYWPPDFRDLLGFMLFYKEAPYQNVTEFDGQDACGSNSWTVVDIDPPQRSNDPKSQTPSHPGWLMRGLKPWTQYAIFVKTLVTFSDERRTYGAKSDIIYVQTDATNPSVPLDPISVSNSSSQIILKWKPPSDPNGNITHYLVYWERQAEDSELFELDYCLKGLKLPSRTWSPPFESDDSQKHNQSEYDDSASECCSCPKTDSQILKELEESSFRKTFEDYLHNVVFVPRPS
Sequence of Insulin receptor (Mus musculus) (P15208 753-1372 limits assumed): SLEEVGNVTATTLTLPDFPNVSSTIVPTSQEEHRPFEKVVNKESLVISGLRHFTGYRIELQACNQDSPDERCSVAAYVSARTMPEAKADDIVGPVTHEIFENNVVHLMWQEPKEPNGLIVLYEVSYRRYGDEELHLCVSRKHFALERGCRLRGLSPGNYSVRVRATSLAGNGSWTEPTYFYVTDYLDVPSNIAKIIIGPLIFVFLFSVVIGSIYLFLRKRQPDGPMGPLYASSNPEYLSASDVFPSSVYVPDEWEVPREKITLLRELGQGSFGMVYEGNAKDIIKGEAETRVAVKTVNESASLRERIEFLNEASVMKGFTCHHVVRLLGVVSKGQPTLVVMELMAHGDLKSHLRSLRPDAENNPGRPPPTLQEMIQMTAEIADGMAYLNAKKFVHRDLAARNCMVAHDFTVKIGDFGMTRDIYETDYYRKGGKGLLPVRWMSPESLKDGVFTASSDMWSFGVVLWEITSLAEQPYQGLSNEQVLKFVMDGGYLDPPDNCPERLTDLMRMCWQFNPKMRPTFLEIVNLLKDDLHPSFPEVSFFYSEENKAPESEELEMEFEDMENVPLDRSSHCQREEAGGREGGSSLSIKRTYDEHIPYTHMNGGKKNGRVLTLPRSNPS

[7] = Cytotoxicity against human PREC cells assessed as reduction in cell viability after 72 hrs by CellTiter-Glo assay; format: toxicity, cell-based; method in brief: as §2
[8] = molecular target: Phosphatidylinositol 4,5-bisphosphate 3-kinase catalytic subunit gamma isoform (Homo sapiens, UniProt P48736); test: Inhibition of PI3Kgamma (unknown origin)
Sequence of Phosphatidylinositol 4,5-bisphosphate 3-kinase catalytic subunit gamma isoform (P48736 whole entry, canonical isoform): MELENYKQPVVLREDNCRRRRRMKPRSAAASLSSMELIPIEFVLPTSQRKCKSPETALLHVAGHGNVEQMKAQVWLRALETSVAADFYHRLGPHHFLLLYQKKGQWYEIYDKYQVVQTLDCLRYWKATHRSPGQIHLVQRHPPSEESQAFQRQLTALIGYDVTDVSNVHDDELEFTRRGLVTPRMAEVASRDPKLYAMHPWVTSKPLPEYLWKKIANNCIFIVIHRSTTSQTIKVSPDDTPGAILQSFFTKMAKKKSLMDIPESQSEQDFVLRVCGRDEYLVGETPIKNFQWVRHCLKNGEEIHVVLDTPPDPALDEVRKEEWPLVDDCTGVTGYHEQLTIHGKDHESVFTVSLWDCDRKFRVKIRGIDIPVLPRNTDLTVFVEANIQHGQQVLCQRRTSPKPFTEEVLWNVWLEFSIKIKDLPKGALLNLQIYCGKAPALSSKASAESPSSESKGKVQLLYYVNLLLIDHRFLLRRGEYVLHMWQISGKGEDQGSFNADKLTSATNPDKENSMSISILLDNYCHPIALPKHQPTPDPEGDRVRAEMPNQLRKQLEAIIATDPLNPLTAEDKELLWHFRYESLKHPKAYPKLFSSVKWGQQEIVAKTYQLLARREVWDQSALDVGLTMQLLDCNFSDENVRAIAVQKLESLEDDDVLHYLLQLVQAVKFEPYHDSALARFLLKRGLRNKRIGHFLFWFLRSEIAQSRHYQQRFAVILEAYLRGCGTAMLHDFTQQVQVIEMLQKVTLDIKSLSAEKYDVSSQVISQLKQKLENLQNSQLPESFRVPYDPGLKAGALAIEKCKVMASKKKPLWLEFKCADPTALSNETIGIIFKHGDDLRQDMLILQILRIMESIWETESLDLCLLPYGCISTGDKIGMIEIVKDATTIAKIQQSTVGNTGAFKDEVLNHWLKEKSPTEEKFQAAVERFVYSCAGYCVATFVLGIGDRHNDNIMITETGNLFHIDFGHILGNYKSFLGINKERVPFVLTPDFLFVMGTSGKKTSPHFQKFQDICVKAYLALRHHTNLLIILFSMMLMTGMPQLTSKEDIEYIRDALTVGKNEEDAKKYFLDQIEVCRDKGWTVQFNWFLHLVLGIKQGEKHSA

[9] = molecular target: Tyrosine-protein kinase Yes (Homo sapiens) (UniProt P07947); test: Inhibition of N-terminal His6 tagged recombinant full-length human Yes expressed in baculovirus infected Sf21 cells at 0.3 uM by filter binding assay relative to control
Method in brief: (§3)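 Outsourced single-concentration screen in a commercial panel of 233 protein kinases, run as radiometric filter-binding activity assays. Test agent was tested at 0.3 or 3 µmol/L, as given in each line, from a 10 mmol/L DMSO stock. Activity is expressed as percent inhibition relative to control.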

[10] = molecular target: Serine/threonine-protein kinase TAO2 (Homo sapiens) (UniProt Q9UL54); test: Inhibition of N-terminal 6His-tagged recombinant human TAO2 expressed in Sf21 cells at 0.3 uM by filter binding assay relative to control; method in brief: as §3
[11] = molecular target: Mitogen-activated protein kinase kinase kinase 9 (Homo sapiens) (UniProt P80192); test: Inhibition of N-terminal 6His-tagged recombinant human MLK1 (134 to 414 residues) expressed in baculovirus infected Sf21 cells at 3 uM by filter binding assay relative to control; method in brief: as §3
Sequence of Mitogen-activated protein kinase kinase kinase 9 (Homo sapiens) (P80192 whole entry, looked up, the tested form may be a part): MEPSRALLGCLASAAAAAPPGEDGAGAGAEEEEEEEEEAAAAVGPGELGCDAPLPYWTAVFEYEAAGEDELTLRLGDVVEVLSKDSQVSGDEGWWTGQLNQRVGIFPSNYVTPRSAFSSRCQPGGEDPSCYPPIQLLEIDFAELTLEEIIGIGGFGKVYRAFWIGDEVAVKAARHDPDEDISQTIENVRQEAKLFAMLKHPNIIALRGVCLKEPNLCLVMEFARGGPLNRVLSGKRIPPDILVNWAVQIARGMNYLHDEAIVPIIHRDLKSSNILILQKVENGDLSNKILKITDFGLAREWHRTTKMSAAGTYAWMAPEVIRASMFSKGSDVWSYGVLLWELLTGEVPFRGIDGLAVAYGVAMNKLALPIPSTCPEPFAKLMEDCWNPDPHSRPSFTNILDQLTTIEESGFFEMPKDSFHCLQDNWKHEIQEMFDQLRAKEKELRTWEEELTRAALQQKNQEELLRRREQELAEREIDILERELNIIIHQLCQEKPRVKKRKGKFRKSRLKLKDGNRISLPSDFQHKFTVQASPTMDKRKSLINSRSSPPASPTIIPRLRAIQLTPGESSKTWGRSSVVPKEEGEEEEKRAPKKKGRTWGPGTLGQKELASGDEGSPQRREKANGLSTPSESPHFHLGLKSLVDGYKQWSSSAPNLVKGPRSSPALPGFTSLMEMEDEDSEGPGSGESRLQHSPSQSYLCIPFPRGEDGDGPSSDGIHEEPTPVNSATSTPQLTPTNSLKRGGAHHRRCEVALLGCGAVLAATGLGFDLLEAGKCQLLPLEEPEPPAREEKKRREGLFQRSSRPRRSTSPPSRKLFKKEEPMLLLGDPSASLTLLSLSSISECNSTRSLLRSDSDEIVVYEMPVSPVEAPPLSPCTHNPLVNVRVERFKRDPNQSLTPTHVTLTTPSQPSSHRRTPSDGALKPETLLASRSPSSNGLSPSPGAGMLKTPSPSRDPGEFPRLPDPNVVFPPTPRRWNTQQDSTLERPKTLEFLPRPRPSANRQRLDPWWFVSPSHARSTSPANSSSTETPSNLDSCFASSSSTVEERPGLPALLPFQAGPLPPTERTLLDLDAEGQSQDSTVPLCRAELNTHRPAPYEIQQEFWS

[12] = Antiproliferative activity against human SR-786 cells assessed as reduction in cell viability after 72 hrs by CellTiter-Glo assay; format: functional, cell-based; conditions: SR-786, 72 h; method in brief: as §2
[13] = molecular target: Mitogen-activated protein kinase kinase kinase 9 (Homo sapiens) (UniProt P80192); test: Inhibition of N-terminal 6His-tagged recombinant human MLK1 (134 to 414 residues) expressed in baculovirus infected Sf21 cells at 0.3 uM by filter binding assay relative to control; method in brief: as §3
[14] = molecular target: Vascular endothelial growth factor receptor 1 (Homo sapiens) (UniProt P17948); test: Inhibition of N-terminal GST-tagged recombinant human Flt1 (783 to end residues) expressed in baculovirus infected Sf21 cells at 0.3 uM by filter binding assay relative to control; method in brief: as §3
[15] = molecular target: Tyrosine-protein kinase Fyn (Homo sapiens, UniProt P06241); test: Inhibition of FYN (unknown origin)
Sequence of Tyrosine-protein kinase Fyn (P06241 whole entry): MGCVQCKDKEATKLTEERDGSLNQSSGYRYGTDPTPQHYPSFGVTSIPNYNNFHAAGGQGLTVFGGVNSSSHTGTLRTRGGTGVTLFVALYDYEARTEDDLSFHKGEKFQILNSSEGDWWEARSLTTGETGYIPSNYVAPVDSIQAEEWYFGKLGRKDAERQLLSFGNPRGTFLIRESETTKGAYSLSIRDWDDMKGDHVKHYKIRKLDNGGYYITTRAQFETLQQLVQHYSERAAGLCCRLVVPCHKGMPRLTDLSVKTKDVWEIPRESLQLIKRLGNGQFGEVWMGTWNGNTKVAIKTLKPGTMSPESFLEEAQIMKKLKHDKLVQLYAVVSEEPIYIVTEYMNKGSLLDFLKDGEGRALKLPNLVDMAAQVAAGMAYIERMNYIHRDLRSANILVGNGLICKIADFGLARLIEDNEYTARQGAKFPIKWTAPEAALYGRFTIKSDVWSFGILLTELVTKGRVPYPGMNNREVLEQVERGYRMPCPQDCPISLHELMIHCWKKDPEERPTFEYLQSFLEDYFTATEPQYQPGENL

[16] = molecular target: Mitogen-activated protein kinase kinase kinase 5 (Homo sapiens, UniProt Q99683); test: Inhibition of ASK1 (unknown origin)
[17] = test system: MOLP-8; test: Antiproliferative activity against human MOLP8 cells assessed as reduction in cell viability after 72 hrs by CellTiter-Glo assay; format: functional, cell-based; conditions: MOLP-8, 72 h; method in brief: as §2
[18] = molecular target: Proto-oncogene tyrosine-protein kinase receptor Ret (Homo sapiens) (UniProt P07949); test: Inhibition of N-Terminal GST-tagged recombinant human Ret (658 to end residues) expressed in baculovirus infected Sf21 cells at 3 uM by filter binding assay relative to control; method in brief: as §1
[19] = molecular target: Tyrosine-protein kinase receptor UFO (Homo sapiens) (UniProt P30530); test: Inhibition of N-terminal His6-tagged recombinant human Axl (473 to end residues) expressed in Sf21 cells at 3 uM by filter binding assay relative to control
[20] = molecular target: Tyrosine-protein kinase Lyn (Homo sapiens) (UniProt P07948); test: Inhibition of N-terminal His6-tagged recombinant full-length human Lyn expressed in Sf21 cells at 3 uM by filter binding assay relative to control; method in brief: as §3
[21] = molecular target: Epidermal growth factor receptor (Homo sapiens, UniProt P00533); test: Inhibition of EGFR (unknown origin)
[22] = molecular target: Serine/threonine-protein kinase pim-1 (Homo sapiens) (UniProt P11309); test: Inhibition of N-terminal GST-tagged recombinant human full-length Pim-1 expressed in Escherichia coli cells at 3 uM by filter binding assay relative to control; method in brief: as §3
Sequence of Serine/threonine-protein kinase pim-1 (Homo sapiens) (P11309 whole entry, looked up): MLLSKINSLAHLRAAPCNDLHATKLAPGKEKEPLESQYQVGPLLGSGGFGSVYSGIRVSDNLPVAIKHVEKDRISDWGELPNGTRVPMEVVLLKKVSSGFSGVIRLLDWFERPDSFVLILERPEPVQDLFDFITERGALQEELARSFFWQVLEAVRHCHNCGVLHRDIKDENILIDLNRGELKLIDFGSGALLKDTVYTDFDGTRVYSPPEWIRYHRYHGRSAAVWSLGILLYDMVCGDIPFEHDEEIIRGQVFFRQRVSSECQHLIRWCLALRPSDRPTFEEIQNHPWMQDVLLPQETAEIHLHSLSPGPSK

[23] = molecular target: Insulin receptor (Mus musculus) (UniProt P15208); conditions: CD-1, dose 30.0 mg/kg, route po, time 4.0 hrs

For `CCc1cc(Nc2nccc(-c3c(-c4ccc(OC)c(C(=O)Nc5c(F)cccc5F)c4)nc4ccccn34)n2)c(OC)cc1N1CCC(N2CCN(S(C)(=O)=O)CC2)CC1`, the IC50 [1] was 0.362 µM, the inhibition [2] was 11% and the Activity [3] was “Active”. The IC50 [4] was > 20 µM, the IC50 [5] was > 10 µM and the inhibition [6] was “Dose-Dependent Effect”. For the same compound, the IC50 at 72 h [7] was 0.068 µM, the IC50 [8] was > 10 µM and the inhibition [9] was 0%. For the same compound, the inhibition [10] was 1%, the inhibition [11] was -8% and the IC50 [12] was > 30 µM. For the same compound, the inhibition [13] was 1%, the inhibition [14] was 10% and the IC50 [15] was 6.3 µM. For the same compound, the IC50 [16] was > 25 µM, the IC50 [17] was 0.096 µM and the inhibition [18] was 52%. For the same compound, the inhibition [19] was 1%, the inhibition [20] was 37% and the IC50 [21] was > 10 µM. For the same compound, the inhibition [22] was 25% and the inhibition [23] was “inactive”.
